A selection: hits, their analogues and other compounds. The true share with any hit is near 1.3%.
mABHD4 FP – inhibits mouse alpha/beta hydrolase domain 4. 0.54% of 370,000 active. purified mABHD4, FP-Rh probe fluorescence polarization. inhibition, % at 8.92 µM. Q8VD66;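 active = inhibition exceeding the mean over every tested compound plus 3 SD, cut at about 30% in these data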;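 note: 0% = plate median of compound wells and 100% = S159A mutant with DMSO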
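Test system: mABHD4 protein | Buffer or medium: HEPES pH 7.0 buffer, 150 mM NaCl, 0.01% Pluronic F-127 | Probe or stimulus: FP-Rh fluorescent activity-based probe, added after compound pre-incubation | Timing: Pre-incubation 45 min, probe exposure 60 min, at 25 °C | Technique: Fluorescence polarization, excitation 525 nm, emission 598 nm, BODIPY TMR filters | Repeats: Single well per compound (singlicate)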
DDE Tn6 FP inh – DD(E)-Tn6 binding inhibition, primary FP screen. P02675. Fibrin DD(E) TRITC-Tn6 fluorescence polarization displacement. inhibition, % at 8.3 µM. 0.21% of 370,000 active. AID 720509;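 active = inhibition above a per-campaign cutoff: mean of compounds within control limits plus 3 SD, cut at about 15% in these data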;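 note: 0% = median of all compound wells on the plate and 100% = blocking peptide control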
Target sequence (P02675 whole entry, looked up): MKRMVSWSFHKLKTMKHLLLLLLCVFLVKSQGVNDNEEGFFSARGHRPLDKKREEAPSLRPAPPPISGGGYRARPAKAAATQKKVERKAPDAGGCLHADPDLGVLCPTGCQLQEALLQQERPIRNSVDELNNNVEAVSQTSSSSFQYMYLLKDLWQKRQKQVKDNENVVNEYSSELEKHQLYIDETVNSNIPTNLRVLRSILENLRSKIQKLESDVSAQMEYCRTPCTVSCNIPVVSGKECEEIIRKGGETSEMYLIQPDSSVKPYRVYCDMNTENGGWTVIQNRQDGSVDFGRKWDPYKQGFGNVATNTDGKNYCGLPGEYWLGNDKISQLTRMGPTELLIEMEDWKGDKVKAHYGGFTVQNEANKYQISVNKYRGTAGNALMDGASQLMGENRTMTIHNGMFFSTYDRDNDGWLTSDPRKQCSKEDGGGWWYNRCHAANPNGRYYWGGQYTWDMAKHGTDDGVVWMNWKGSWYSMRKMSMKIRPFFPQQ
HTRA1 inh – blocks human HTRA1 serine peptidase | Q92743 | recombinant HTRA1, FP-rhodamine activity-based probe, fluorescence polarization | inhibition, % at 5.96 µM | 0.5% of 340,000 active | AID 504803; in the data active = inhibition above about 36%;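 note: 0% = enzyme with DMSO and 100% = wells lacking enzyme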
Tn7 DDE FP – disrupts Tn7 cyclic peptide binding to fibrin D-Dimer-E complex; 0.13% of 370,000 active; FP displacement of FITC-Tn7 peptide from fibrin DD(E); 0% = median of compound wells per plate; inhibition, % at 8.3 µM;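 active = inhibition above the mean of compounds falling within the control limits plus 3 SD of them, cut at about 14% in these data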;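 note: 0% = plate median of compound wells and 100% = 10 µM Aha-Tn7 peptide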
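Test system: human clot-derived fibrin DD(E) complex / Quantity: 2 µM final DD(E) protein / Incubation: 10 min plus 3 h, room temperature / Measured by: fluorescence polarization / Benchmarks: high control of 10 µM Aha-Tn7 peptide / Replicates: singlicate testing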
TCR-CD3 inh – human TCR-CD3 binding inhibition; TAMRA-labeled TCR probe fluorescence, biochemical; inhibition, % at 9.4 µM; 0.37% of 360,000 active; AID 651800; in the data active = inhibition above about 19%;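 note: recombinant mutant TCR 2C K166C tagged with TAMRA read by polarization; 0% = receptor in buffer alone and 100% = receptor with positive control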
ABHD4 confirm – ABHD4 (mouse) inhibition, FP confirmation; shares compounds with mABHD4 FP; purified mABHD4, FP-Rh probe fluorescence polarization; inhibition, % at 8.92 µM; 55% of 1,800 active;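 active = mean inhibition across replicates above the hit cutoff set in the primary screen, cut at about 30% in these data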;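 note: 0% = wild-type ABHD4 with DMSO and 100% = catalytically dead S159A mutant with DMSO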
* = called active by the depositor; x = no result given.

SMILES	mABHD4 FP	DDE Tn6 FP inh	HTRA1 inh	Tn7 DDE FP	TCR-CD3 inh	ABHD4 confirm
COc1cccc2sc(NN)nc12	92*	-4	28	2	-2	44*
O=C1C(=O)c2ccccc2C(O)=C1CC=C(Cl)Cl	38*	9	15	-5	0	17
Cc1nc2ccc(NC(=O)[C@H](C)N3C(=O)C4CC=CCC4C3=O)cc2s1 (stereo partly specified)	-16	4	1	1	-10	x
Cc1ccc(NC(=O)C2(C)CCN2C(=O)C2(c3ccc(Cl)cc3)CC2)cc1 (stereo unspecified)	-4	-13	x	3	1	x
COc1ccc(CN2CCN(Cc3c[nH]c4ccccc34)CC2)cc1	18	10	18	5	1	x
NNc1nc2ccc(F)cc2s1	42*	6	30	0	7	26
N#CC1=C(N)C2=CCCC[C@H]2[C@H](c2cccc(F)c2)C1(C#N)C#N	10	-1	-9	-6	1	x
Cc1ccc(C)c(N=Nc2nc3ccccc3n2C)c1	13	-7	11	4	5	x
Cc1ccc(Nc2ccc(C(N)=O)cc2[N+](=O)[O-])cc1C	7	0	3	3	-6	x
Cc1[nH]n(-c2ncc(-c3ccccc3)s2)c(=O)c1C(c1ccc(Cl)cc1)C(C#N)C#N (stereo unspecified)	49*	-1	12	0	-13	52*
CC[C@]12c3[nH]c4ccc(OC)cc4c3CCN1C(=O)C(CC(=O)NCCC1=CCCCC1)C[C@@H]2C(=O)N1CCN(C(=O)C2CC2)CC1 (stereo partly specified)	-3	7	3	1	-10	x
O=CNc1ccc(OC(=O)c2cncc(Br)c2)cc1	-3	1	4	-7	1	x
COCCNC(=O)c1onc(CSc2ccccc2F)c1C(=O)O	3	-1	5	-7	-2	x
CCN=c1scc(C)n1/N=C/c1cc(Br)c(O)c(Br)c1	55*	-5	27	-5	3	66*
CCOc1cc(/C=C2\N=C(SCC)SC2=O)cc([N+](=O)[O-])c1OC(C)=O	42*	-14	22	-2	-3	83*
O=C(Nc1ccc(Cl)c(Cl)c1)c1ccc(Cl)c(Cl)c1	-81	3	-62	3	-1	x
N#C/C(=C\c1ccc(-c2ccccc2)o1)C(=O)Nn1cnnc1	47*	1	-3	-1	-4	1
C=CCN1C(=O)CSC1=Nc1ccc(O)cc1	3	-9	-1	-2	2	x
COC(=O)CCCC1=CC2=CC(=O)C(C)(OC(=O)c3cccs3)C(=O)C2=CN1Cc1ccco1 (stereo unspecified)	32*	1	16	-5	6	14
COC(=O)c1cc(S(=O)(=O)NCCN2CCOCC2)cn1C	-7	4	0	0	-1	x
Nc1ccc(C(=O)Nc2ccc3c(O)cc(S(=O)(=O)O)cc3c2)cc1	36*	-7	6	3	7	25
CC(C)N1CC2(CC(c3ccccc3C(F)(F)F)=NO2)CN1C(=O)c1ccc(C(C)(C)C)cc1 (stereo unspecified)	53*	0	-27	2	-5	43*
OC1CCC2CN3CCc4c([nH]c5ccccc45)C3CC2C1 (stereo unspecified)	9	7	x	5	0	x
C=CCNC(=S)NNC(=O)c1cccc2ccccc12	-1	-1	-2	-3	4	x
CCOC(=O)C1Nc2ccccc2C2C(O)C(O)CC12 (stereo unspecified)	51*	-2	22	2	1	11
COc1ccc(OC)c(C2Nc3c(Cl)ccc(C(=O)O)c3C3C=CCC32)c1 (stereo unspecified)	47*	-1	16	-2	0	22
COCC(=O)N(Cc1cc2ccc(C)cc2[nH]c1=O)c1ccc(C)cc1C	-6	2	8	-2	2	x

Screens from PubChem.
